Source: ChEMBL document CHEMBL4622987, “Folate Receptor Targeting and Cathepsin B-Sensitive Drug Delivery System for Selective Cancer Cell Death and Imaging” (ACS Med Chem Lett, 2020)

Columns and labels:
A549 [1] = experiment: Cytotoxicity against FR-negative human A549 cells assessed as reduction in cell viability at 20 uM measured after 72 hrs by MTT assay relative to control; type: functional; conditions: A549, 72 h
Outline: (§1)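 Cancer or normal human cells were exposed to a range of concentrations for 72 h. Viability was read by MTT assay. IC50 was derived from the concentration–response curves, and percent viability loss was taken at 20 μM.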

Cathepsin B [2] = target: T1, Cathepsin B (Homo sapiens, UniProt P07858); experiment: Prodrug release assessed as cathepsin B (unknown origin)-mediated cleavage of parent compound by measuring retention time of folic acid linked-glycyl-hydroxypehylalanine by RP-HPLC analysis/mass spectrometry; type: ADME
Outline: (§2)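 The cathepsin B digest of the conjugate was analysed by analytical RP-HPLC with mass spectrometry. Cleavage products were assigned from their retention times and [M+H]+ or [M+Na]+ ions.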

[3] = Cytotoxicity against human 16HBE cells assessed as reduction in cell viability at 20 uM measured after 72 hrs by MTT assay relative to control; type: cell-based; conditions: 16HBE (16HBE14o-) cells, read-out: INH; outline: as §1
SiHa = experiment: Cytotoxicity against FR-positive human SiHa cells assessed as reduction in cell viability measured after 72 hrs by MTT assay; type: functional, cell-based; outline: as §1
[4] = Retention time of the compound by RP-HPLC analysis/mass spectrometry; type: physicochemical
[5] = Drug uptake in folate receptor negative human A549 cells assessed as accumulation of compound in lysosomes by measuring fluorescence intensity at 5 uM incubated for 24 hrs by Hoechst 33342 staining based confocal microscopy; type: ADME, cell-based; conditions: a549, 24 h
Outline: (§3)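 Cells were incubated with 5 μM conjugate for 24 h. Nuclei were counterstained with Hoechst 33342 (1 μg/mL). Cellular fluorescence and its localisation were imaged by confocal microscopy.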

Cathepsin B [6] = target: T1, Cathepsin B; experiment: Prodrug release assessed as cathepsin B (unknown origin)-mediated cleavage of parent compound by measuring retention time of cyclic dipeptide matography-mass spectrometry; type: ADME
SK-HEP1 = experiment: Cytotoxicity against FR-positive human SKHEP1 cells assessed as reduction in cell viability measured after 72 hrs by MTT assay; type: functional, cell-based; conditions: SK-HEP1, 72 h; outline: as §1
Cathepsin B [7] = target: T1, Cathepsin B; experiment: Prodrug release in FR-overexpressing human SKHEP1 cells assessed as cathepsin B-mediated 7-ethyl-10-hydroxycamptothecin accumulation in nucleus at 5 uM preincubated with cathepsin B inhibitor CA-074 Me for 24 hrs followed by compound treatment for 24 hrs by Hoechst 33342 staining based confocal microscopy; type: ADME, cell-based; conditions: sk-hep1, 24 h
Outline: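 SK-Hep-1 cells were pretreated with 20 μM CA-074 Me (cathepsin B inhibitor) for 24 h, then given 5 μM conjugate for 24 h. Nuclei were stained with Hoechst 33342 (1 μg/mL), and cells were imaged by confocal microscopy.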

Cathepsin B [8] = target: T1, Cathepsin B; experiment: Prodrug release assessed as cathepsin B (unknown origin)-mediated cleavage of GFLG peptide of parent compound by measuring formation of 7-ethyl-10-hydroxycamptothecin at 37 degreeC by fluorescence spectroscopy; type: ADME
Outline: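 The conjugate was incubated with cathepsin B at 37 °C, alongside an enzyme-free control. Release of free SN38 was followed as the rise in fluorescence over time (λex 365 nm, λem 540 nm).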

[9] = Drug uptake in folate receptor negative human 16HBE cells assessed as accumulation of compound at 5 uM incubated for 24 hrs by Hoechst 33342 staining based confocal microscopy; type: ADME, cell-based; conditions: 16hbe14o-; outline: as §3
Cathepsin B [10] = target: T1, Cathepsin B; experiment: Prodrug release in FR-overexpressing human SKHEP1 cells assessed as cathepsin B-mediated 7-ethyl-10-hydroxycamptothecin accumulation in nucleus at 5 uM incubated for 24 hrs by Hoechst 33342 staining based confocal microscopy; type: ADME, cell-based; conditions: sk-hep1, 24 h; outline: as §3
Cathepsin B [11] = target: T1, Cathepsin B; experiment: Prodrug release in FR-overexpressing human SKHEP1 cells assessed as cathepsin B-mediated 7-ethyl-10-hydroxycamptothecin accumulation in nucleus at 5 uM preincubated with folic acid for 1 hr followed by compound treatment for 24 hrs by Hoechst 33342 staining based confocal microscopy; type: ADME, cell-based; conditions: sk-hep1, 24 h
Outline: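 SK-Hep-1 cells were pre-exposed to 3 mM free folic acid for 1 h to block the folate receptor, then given 5 μM conjugate for 24 h. Hoechst 33342 (1 μg/mL) was used as the nuclear stain, with confocal microscopy read-out.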

Cathepsin B [12] = target: T1, Cathepsin B; experiment: Prodrug release assessed as cathepsin B (unknown origin)-mediated cleavage of GFLG peptide of parent compound by measuring formation of 7-ethyl-10-hydroxycamptothecin at 37 degreeC in presence of cathepsin B inhibitor CA-074 Me by fluorescence spectroscopy; type: ADME
Cathepsin B [13] = target: T1, Cathepsin B; experiment: Prodrug release assessed as cathepsin B (unknown origin)-mediated cleavage of GFLG peptide of parent compound by measuring retention time of 7-ethyl-10-hydroxycamptothecin by RP-HPLC analysis/mass spectrometry; type: ADME; outline: as §2
HeLa = experiment: Cytotoxicity against FR-positive human HeLa cells assessed as reduction in cell viability measured after 72 hrs by MTT assay; type: functional, cell-based; outline: as §1
16HBE14o- = experiment: Cytotoxicity against human 16HBE cells assessed as reduction in cell viability measured after 72 hrs by MTT assay; type: cell-based
A549 [14] = experiment: Cytotoxicity against FR-negative human A549 cells assessed as reduction in cell viability measured after 72 hrs by MTT assay; type: functional, cell-based; conditions: A549, 72 h

Structure (SMILES) | inhibition at 20 µM (A549 [1]) [%] | Retention_time (Cathepsin B [2]) [min] | cytotoxicity at 72 h, 20 µM [3] [%] | IC50 (SiHa) [µM] | Retention_time [4] [min] | Drug uptake [5] | Retention_time (Cathepsin B [6]) [min] | IC50 (SK-HEP1) [µM] | Drug metabolism (Cathepsin B [7]) | Drug metabolism (Cathepsin B [8]) | Drug uptake [9] | Drug metabolism (Cathepsin B [10]) | Drug metabolism (Cathepsin B [11]) | Drug metabolism (Cathepsin B [12]) | Retention_time (Cathepsin B [13]) [min] | IC50 (HeLa) [µM] | IC50 (16HBE14o-) [µM] | IC50 (A549 [14]) [µM]
CCc1c2c(nc3ccc(OCc4ccc(NC(=O)CNC(=O)[C@H](CC(C)C)NC(=O)[C@H](Cc5ccccc5)NC(=O)CNC(=O)COCCOCCOCCOCc5cn(CCOCCOCCOCCNC(=O)CC[C@H](NC(=O)c6ccc(NCc7cnc8nc(N)[nH]c(=O)c8n7)cc6)C(=O)O)nn5)cc4)cc13)-c1cc3c(c(=O)n1C2)COC(=O)[C@]3(O)CC | 51 | 21.4 | 24 | 2 to 3 | 26.4 | Not Active | 34 | 2 to 3 | Metabolite_Notdetected | Metabolite_Detected | Not Active | Metabolite_Detected | Metabolite_Notdetected | Metabolite_Notdetected | 23.6 | 2 to 3 |  | 
CCc1c2c(nc3ccc(O)cc13)-c1cc3c(c(=O)n1C2)COC(=O)[C@]3(O)CC [7-ETHYL-10-HYDROXYCAMPTOTHECIN] |  |  |  | 0.3 to 1 |  |  |  | 0.3 to 1 |  |  |  |  |  |  |  | 0.3 to 1 | 0.3 to 1 | 0.3 to 1
